High-throughput results as filed in PubChem.
MITF TRPM1 HTS: MITF TRPM1 promoter activation in melanoma cells; AID 588334; 300,000 tested, 0.75% active; activation, % at 12.5 µM; SK-MEL-5 TRPM1-promoter luciferase, 24 h; % of positive control, neutral wells = 0;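 active means mean activation of at least 80% with every replicate also reaching 80%; inconclusive means mean reaches 80% but some replicate falls short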
esBAF inh: inhibitors of esBAF chromatin remodeling in mouse ES cells; reporter increase, % at 12.5 µM; 350,000 tested, 2% active; Bmi1-luciferase knock-in reporter, 24 h; 100% = twice the neutral-well signal; in the data active means activation above about 40%; inconclusive means no clear call, values can overlap the other calls;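 further: a rise in the Bmi1 reporter signal indicates esBAF inhibition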
Vif imaging: HIV Vif inhibition | HEK293T cells, Vif self-association by quenched fluorescence, imaging, 24 h | inhibition, % at 7.49 µM | 340,000 tested, 0.35% active; in the data active means inhibition above about 50%, passing the limit was not always enough; inconclusive means no clear call, values can overlap the other calls; inactive means below about 31%
Xi reactivation: activators of X-chromosome reactivation in mouse fibroblasts; XiGFP mouse fibroblasts, % GFP-positive cells imaging, 3 d; cells co-treated with 5-aza-dC sensitizer; scaled so ellipticine positive control = 100%; activation, % at 7.58 µM; 360,000 tested, 0.055% active;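 active means mean normalized replicate activation at least 10% and every replicate at or above 10%; inconclusive means only one of the two criteria met; inactive means mean below 10% and not all replicates reach 10%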
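Assay system: SV40-immortalized XiGFP fibroblast cells, line 68-5-11; buffer or medium: DMEM plus 5-aza-dC sensitizer; compound: one concentration, pinned; timing: compounds 3 days, fix/stain 15 min at room temperature; benchmarks: positive control ellipticine, 6 µM final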
Wnt act: Wnt/beta-catenin pathway activation; Wnt/beta-catenin reporter cell assay, activator, plate reader; activation, % at 9.35 µM; 300,000 tested, 1.2% active; in the data active means activation above about 30%, passing the limit was not always enough; inconclusive means no clear call, values can overlap the other calls
Numbers stand for hits; i = inactive; ? = inconclusive; nt = no result shown. An excerpt weighted towards active compounds, which were near 2.6% of everything screened.

SMILES | MITF TRPM1 HTS | esBAF inh | Vif imaging | Xi reactivation | Wnt act
N#C/C(=C\c1c[nH]c2ccccc12)C(=O)NC1CC1 | nt | 71 | i | i | i
C[C@@H]1CN([C@H](C)CO)C(=O)Cc2cc(N(C)C)ccc2O[C@H]1CN(C)S(=O)(=O)c1ccccc1 | nt | i | nt | i | nt
c1ccc(-c2nnc(-c3ccccc3)nn2)cc1 | nt | nt | i | i | 50.3
CCOC(=O)c1ccc(CSc2nnc(N)s2)cc1 | nt | 48.4 | i | nt | nt
Cc1c(/C=C/C(=O)c2cccs2)cnn1C | i | i | i | nt | 57
CC(=O)N1CCc2cc(S(=O)(=O)C(C)CC(=O)Nc3ccc(OC(F)(F)F)cc3)ccc21 (centres undefined) | i | 45 | i | i | i
C[C@H](CO)N1C[C@H](C)[C@@H](CN(C)CC2CC2)Oc2c(NC(=O)CCC(F)(F)F)cccc2C1=O | nt | nt | nt | i | nt
O=C(NCc1ccco1)C1OCCc2ccccc21 (centres undefined) | nt | i | i | nt | i
C[C@@H]1CN([C@H](C)CO)C(=O)c2cc(NC(=O)CCC(F)(F)F)ccc2O[C@@H](C)CCCCO[C@@H]1CN(C)S(=O)(=O)c1ccc(Cl)cc1 | nt | i | nt | i | nt
COc1ccc(-c2nc3cc([N+](=O)[O-])ccc3o2)cc1 | i | nt | i | i | i
Cc1nnc2ccc(-c3cccc(NS(=O)(=O)c4ccccc4[N+](=O)[O-])c3)nn12 | i | nt | ? | i | i
O=C(Nc1nccs1)c1ccc(-c2ccc(Cl)cc2)o1 | 109 | nt | i | i | 52
COc1cc(-c2cc(=O)c3c(O)cc(O)cc3o2)cc(OC)c1OC | nt | i | ? | nt | i
CC(C)=CC(=O)Nc1ccc(Br)cc1 | 107.2 | 65.5 | i | nt | i
Cc1c(NC(=O)c2cc(-c3ccc(Cl)c(Cl)c3)on2)c(=O)n(-c2ccccc2)n1C | i | i | i | i | i
COC(=O)C(Cc1c[nH]c2ccccc12)NC(=O)CNC(C)=O (centres undefined) | i | i | i | nt | nt
COc1cc(OC)cc(C(=O)Nc2ccc3nc4n(c(=O)c3c2)CCCCC4)c1 | i | 52.8 | i | i | i
COc1ccc(NC(=O)N(C)C[C@H]2OCCCC[C@@H](C)Oc3ccc(NC(=O)Nc4ccc(C(F)(F)F)cc4)cc3C(=O)N([C@@H](C)CO)C[C@H]2C)cc1 | nt | i | nt | i | nt
CC1(C(=O)NS(=O)(=O)c2cccc(C#N)c2)CCN1C(=O)C1CCCCC1 (centres undefined) | nt | i | i | i | 35.3
Cc1cc(N(CCO)CCO)ccc1N=Nc1cc(F)ccc1F | i | 59.3 | i | i | i
Oc1c(C(c2ccccn2)N2CCC(Cc3ccccc3)CC2)cc(Cl)c2cccnc12 (centres undefined) | nt | nt | nt | i | 204
CCOc1ccccc1N1Cc2ccccc2C1 | i | i | i | nt | i
O=C1N=C(N2CCCCC2)S/C1=C\c1ccc(Cl)cc1 | nt | i | i | i | i
COc1ccc(-c2noc(-c3ccoc3C)n2)cc1 | i | nt | i | i | i
COc1ccc(-c2noc(-c3cccs3)n2)cc1OC | nt | 53 | i | ? | 60
SMILES | MITF TRPM1 HTS | esBAF inh | Vif imaging | Xi reactivation | Wnt act
O=C(O)CCCNC(=O)/C=C/c1ccco1 | i | nt | nt | i | i
O=C(Nc1ccccc1)Nc1ccc2c(c1)CCC2 | i | 49.2 | i | i | i
O=C(Nc1ccc(NC(=O)c2cccs2)cc1)c1ccccc1 | i | 48 | i | i | i
O=C(O)CC(CN1C(=O)c2ccccc2C1=O)c1ccccc1 (centres undefined) | i | i | i | i | 45.5
COc1ccccc1Oc1coc2cc(OCC(N)=O)ccc2c1=O | i | i | 59 | i | i
CO[C@H]1CN(C)C(=O)c2ccc(NC(=O)Nc3cc(F)ccc3F)cc2OC[C@@H](C)NC[C@@H]1C | nt | i | nt | i | nt
Nc1[nH]n(-c2ccccc2)c(=O)c1N=Nc1ccccc1[N+](=O)[O-] | 128.0 | nt | i | nt | 60.6
CO[C@H]1CN(C)C(=O)c2cc(NC(=O)Nc3ccccc3)ccc2OC[C@@H](C)NC[C@H]1C | nt | i | nt | i | nt
Cc1ccc2c(CN3CCC(C)CC3)cc(=O)oc2c1 | i | 59 | i | nt | nt
Cc1cccnc1NC(=S)NC(=O)/C=C/c1ccco1 | i | i | i | nt | i
Cc1cc(=O)oc2cc(NC(=O)c3ccccc3Cl)ccc12 | 98 | nt | i | i | ?
CCc1ccc(NC(=O)C2CCCCC2C(=O)O)cc1 (centres undefined) | i | nt | i | nt | i
CSc1cccc(N2CC(C(=O)NCCC3=CCCCC3)CC2=O)c1 (centres undefined) | i | nt | 66 | i | i
O=C(CSc1ccccc1)Nc1nccs1 | i | nt | i | i | i
Cc1nc(-c2ccc(NC(=O)C3CCCCC3)cc2)cs1 | i | 68 | i | nt | nt
O=C(c1cccnc1)N1CC2(C1)[C@H](c1ccccc1)[C@@H](CO)N2Cc1ccccc1 | nt | nt | nt | i | nt
C=CCNc1nc(-c2ccc3c(c2)OCCO3)cs1 | i | i | i | i | 41.7
CO[C@@H]1CN(C)C(=O)c2ccc(NC(=O)c3ccc(F)cc3)cc2OC[C@H](C)N(C(C)=O)C[C@H]1C | nt | i | nt | i | nt
CC(=O)CC1(O)C(=O)N(Cc2ccccc2)c2ccccc21 (centres undefined) | i | i | i | nt | 43.2
CC(=O)N1CCCN(C(=O)c2cc(COc3c(F)cccc3F)on2)CC1 | i | nt | nt | i | i
Cc1ccc(SCCC(=O)N2CCC(C)CC2)cc1 | nt | 59 | i | nt | ?
COc1ccc(CNC(=O)c2ccc(Br)cc2)cc1 | nt | nt | nt | i | i
Cc1cccc(NC(=O)c2ccc(S(=O)(=O)NCc3ccco3)cc2)n1 | i | 56.2 | i | i | i
CCOc1ccc(/C=C/C(=O)c2ccccc2)cc1 | ? | ? | i | i | ?
O=c1[nH]cnc2scc(-c3ccc(-c4ccccc4)cc3)c12 | nt | i | i | nt | nt
SMILES | MITF TRPM1 HTS | esBAF inh | Vif imaging | Xi reactivation | Wnt act
COc1ccc(-c2nn(-c3ccccc3)cc2N)cc1 | i | nt | i | i | 59.3
O=C(c1ccccn1)N1CC2(C1)[C@@H](c1ccccc1)[C@@H](CO)N2C(=O)C1CCCC1 | nt | nt | nt | i | nt
O=C(N/N=C/c1ccc2c(c1)OCO2)c1ccc2c(c1)OCCO2 | i | nt | i | i | i
COc1cccc(C(=O)/C=C2\Sc3ccccc3N2C)c1 | i | 45.0 | i | i | i
Nc1[nH]n(-c2ccccc2)c(=O)c1N=Nc1ccc2ncsc2c1 | i | i | i | i | i
COc1ccc(CCNS(=O)(=O)CCNC(=O)c2ccccc2)cc1 | i | i | i | i | i
CCOc1cccc(C(=O)Nc2ccc(NC(=O)c3cc4ccccc4o3)c(OC)c2)c1 | nt | i | 71 | i | i
Cc1ccc(S(=O)(=O)N[C@H]2CC[C@H](CCn3cc(C4(O)CCCC4)nn3)O[C@H]2CO)cc1 | nt | i | nt | i | nt
C(=N\Nc1nncc2ccccc12)/c1ccccc1 | i | i | i | i | 38
